The values below come from publication PMC3967098 (Journal of medicinal chemistry, 2008).

The test system of assay [1] is MCF7 cells. Put plainly: Long-term. The following applies: 1 week MCF7. It counts as cell-based, human. The procedure, abridged: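 MCF7 cells (1×10^5 seeded, supplemented DMEM, 37 °C, 5% CO2) were exposed for 1 week to two sub-cytotoxic ligand concentrations, re-dosed twice weekly, alongside a media-only control. Cells were counted by haemocytometer, and population doublings were calculated as n = (log Pn – log P0)/log2, where P0 is the seeding density. Values are reported ± sd.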

Another assay relates to c-kit2 quadruplex. Put plainly: SPR equilibrium binding, c-kit2 quadruplex. The arrangement: species or system human. The following applies: strong binding site; 25°C. The procedure, abridged:
(§1)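 5′-Biotinylated quadruplex oligonucleotides were captured on a streptavidin chip to 350-400 RU, with a blank reference flow cell. Runs used 10mM HEPES, 100mM KCl, 3mM EDTA and P20 surfactant (pH 7.3) at 25°C. Ligand (1nM–10µM) was injected at 50µl/min for 5–10 min to steady state, then buffer for 10 min. The surface was regenerated with 10mM glycine pH 2.0, and KA came from nonlinear least-squares fitting.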

Assay [2] deals with FRET-tagged duplex DNA sequence. Put plainly: FRET melting assay, duplex DNA. It counts as binding.
A further assay relates to c-myc quadruplex. Put plainly: SPR equilibrium binding, c-myc quadruplex. On the set-up: species or system human. The following applies: for SPR Ligand KA for a single-site fit, c-myc: strong binding site, 25°C. The procedure, abridged:
as §1

The test system of assay [3] is hTel quadruplex (human telomere). Put plainly: SPR equilibrium binding, hTel quadruplex. To be noted: strong binding site; 25°C, HEPES 100mM KCl pH 7.3. The method in brief: as §1
A further assay concerns c-kit1 quadruplex. Put plainly: SPR equilibrium binding, c-kit1 quadruplex. To be noted: strong binding site; 25°C. The arrangement: species or system human. The procedure, abridged: as §1
In assay [4] the test system is MCF7 cells. Put plainly: Assessment of chromosomal end-end fusions. The class given is cell-based, human. To be noted: 1 week, data not shown.
The subject of a further assay is DNA hairpin duplex. The following applies: cited from earlier work.
The subject of assay [5] is hTel quadruplex (human telomere). To be noted: strong binding site; cited from earlier work.
Assay [6] deals with MCF7 breast adenocarcinoma cell line. The following applies: read-out: SRB IC50, MCF7; cited from earlier work.
For assay [7], the system named is A549 non-small cell lung carcinoma cell line. To be noted: read-out: SRB IC50, A549; cited from earlier work.

In general, IC50 refers to the concentration that gives 50% inhibition.

Like-named read-outs stand apart in the source and are kept apart here.

On to `O=C(CN1CCCC1)Nc1ccc(NC(=O)c2cccc(NC(=O)Nc3cccc(C(=O)Nc4ccc(NC(=O)CN5CCCC5)cc4)c3)c2)cc1` [9a, 1,3-bis(3-(4-(2-(pyrrolidin-1-yl)acetamido)phenylcarbamoyl)phenyl)urea], for which the “PD (population doublings)” value in the assay with MCF7 cells [1] (5.00 μM) is 3.79 ± 0.12; in the assay with MCF7 cells [1] (10.00 μM), 3.00 ± 0.38. Moreover, the “SPR Ligand KA for a single-site fit, c-kit2” value (“SPR Ligand KA … c-kit2” for short) with c-kit2 quadruplex was 5.1e+06 M⁻¹. For the same compound, the “FRET ΔTm at a 1μM ligand concentration, Duplex” value (“FRET ΔTm” for short) in assay [2] stood at 0.0 ± 0.6 °C. For the same compound, the “selectivity for the c-myc quadruplex (SPR)” value in the assay with c-myc quadruplex (relative to the other quadruplexes) is around 3 fold. In the assay with c-myc quadruplex, the “SPR Ligand KA for a single-site fit, c-myc” value (“SPR Ligand KA … c-myc” for short) came to 1.4e+07 M⁻¹. Besides, the “SPR Ligand KA for a single-site fit, hTel” value (“SPR Ligand KA … hTel” below) in assay [3] was determined as 1.4e+06 M⁻¹. For the same compound, the “SPR Ligand KA for a single-site fit, c-kit1” value (“SPR Ligand KA … c-kit1” below) in the assay on c-kit1 quadruplex came to 2.1e+06 M⁻¹.

For the compound `O=C(CCN1CCCC1)Nc1ccc(NC(=O)c2cccc(NC(=O)Nc3cccc(C(=O)Nc4ccc(NC(=O)CCN5CCCC5)cc4)c3)c2)cc1` [9b, 1,3-bis(3-(4-(3-(pyrrolidin-1-yl)propanamido)phenylcarbamoyl)phenyl)urea], the “PD (population doublings)” value in the assay on MCF7 cells [1] (1.00 μM) worked out at 4.53 ± 0.07; in the assay on MCF7 cells [1] (1.75 μM), 4.50 ± 0.03; in the assay on MCF7 cells [1] (2.25 μM), 2.73 ± 0.20. For the same compound, in the assay with c-kit2 quadruplex, the “SPR Ligand KA … c-kit2” value worked out at 5e+06 M⁻¹. In addition, the “chromosomal end-end fusions relative to an untreated control” value in the assay on MCF7 cells [4] is reported as “did not show significant changes”. For the same compound, the “SPR Ligand KA … c-myc” value in the assay on c-myc quadruplex was found to be 2.1e+06 M⁻¹. The “SPR Ligand KA … hTel” value in [3] stood at 1.1e+06 M⁻¹. In the assay with c-kit1 quadruplex, the “SPR Ligand KA … c-kit1” value came to 1.4e+06 M⁻¹.

In the case of `O=C(CCCN1CCCC1)Nc1ccc(NC(=O)c2cccc(NC(=O)Nc3cccc(C(=O)Nc4ccc(NC(=O)CCCN5CCCC5)cc4)c3)c2)cc1` [9c, 1,3-bis(3-(4-(4-(pyrrolidin-1-yl)butanamido)phenylcarbamoyl)phenyl)urea], the “PD (population doublings)” value in the assay with MCF7 cells [1] (3.50 μM) was 3.94 ± 0.24; with MCF7 cells [1] (7.00 μM) it was 3.35 ± 0.03. The “SPR Ligand KA … c-kit2” value in the assay on c-kit2 quadruplex turned out to be 3.1e+06 M⁻¹. The “FRET ΔTm” value in [2] was 0.0 ± 0.6 °C. Moreover, the “SPR Ligand KA … c-myc” value with c-myc quadruplex amounted to 900000 M⁻¹. Moreover, in assay [3], the “SPR Ligand KA … hTel” value was 400000 M⁻¹. For the same compound, the “SPR Ligand KA … c-kit1” value in the assay with c-kit1 quadruplex came out at 400000 M⁻¹.

For the compound `O=C(CCCN1CCCC1)Nc1cccc(NC(=O)c2cccc(NC(=O)Nc3cccc(C(=O)Nc4cccc(NC(=O)CCCN5CCCC5)c4)c3)c2)c1` [9f, 1,3-bis(3-(3-(4-(pyrrolidin-1-yl)butanamido)phenylcarbamoyl)phenyl)urea], in assay [2], the “FRET ΔTm” value worked out at 0.0 ± 0.3 °C.

`O=C(CCN1CCCCC1)Nc1ccc(NC(=O)c2cccc(NC(=O)Nc3cccc(C(=O)Nc4ccc(NC(=O)CCN5CCCCC5)cc4)c3)c2)cc1` [9h, 1,3-bis(3-(4-(3-(piperidin-1-yl)propanamido)phenylcarbamoyl)phenyl)urea]: the “PD (population doublings)” value in the assay on MCF7 cells [1] (2.00 μM) was found to be 3.66 ± 0.00; with MCF7 cells [1] (3.50 μM), 3.46 ± 0.34.

Regarding `O=C(CCN1CCCC1)Nc1cccc(NC(=O)c2ccc(NC(=O)Nc3ccc(C(=O)Nc4cccc(NC(=O)CCN5CCCC5)c4)cc3)cc2)c1` [10e, 1,3-bis(4-(3-(3-(pyrrolidin-1-yl)propanamido)phenylcarbamoyl)phenyl)urea], the “PD (population doublings)” value in the assay on MCF7 cells [1] (1.00 μM) is 3.40 ± 0.26; in the assay with MCF7 cells [1] (2.00 μM), 1.81 ± 0.10.

Consider `CN(C)c1ccc(Nc2c3ccc(NC(=O)CCN4CCCC4)cc3nc3cc(NC(=O)CCN4CCCC4)ccc23)cc1` [BRACO-19, 3,6-bis(3-pyrrolidin-1-ylpropionamido)-9-(4-dimethylaminophenylamino) acridine], for which, in the assay with DNA hairpin duplex, the “SPR KA, Duplex” value was 500000 M⁻¹. The “SPR Ligand KA … hTel” value in [5] is 3.1e+07 M⁻¹. In addition, the IC50 in assay [6] was 2.5 µM; in [7], 2.4 µM.
